# Compounds with a hit are over-represented: about 1.7% of the library has one in this group of screens.
# MLLE-PAM2 inh – blocks PAM2 peptide binding to the PABP1 MLLE domain. P11940. GST-MLLE / FITC-PAM2 fluorescence polarization. inhibition, % at 20 µM. 0.36% of 360,000 active. AID 588489; in the data active = inhibition above about 35%, passing the limit was not always enough;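 also: plate controls were DMSO wells with GST-MLLE for no effect and wells lacking GST-MLLE protein for full effect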
# Target sequence (P11940 whole entry, looked up, the tested form may be a part): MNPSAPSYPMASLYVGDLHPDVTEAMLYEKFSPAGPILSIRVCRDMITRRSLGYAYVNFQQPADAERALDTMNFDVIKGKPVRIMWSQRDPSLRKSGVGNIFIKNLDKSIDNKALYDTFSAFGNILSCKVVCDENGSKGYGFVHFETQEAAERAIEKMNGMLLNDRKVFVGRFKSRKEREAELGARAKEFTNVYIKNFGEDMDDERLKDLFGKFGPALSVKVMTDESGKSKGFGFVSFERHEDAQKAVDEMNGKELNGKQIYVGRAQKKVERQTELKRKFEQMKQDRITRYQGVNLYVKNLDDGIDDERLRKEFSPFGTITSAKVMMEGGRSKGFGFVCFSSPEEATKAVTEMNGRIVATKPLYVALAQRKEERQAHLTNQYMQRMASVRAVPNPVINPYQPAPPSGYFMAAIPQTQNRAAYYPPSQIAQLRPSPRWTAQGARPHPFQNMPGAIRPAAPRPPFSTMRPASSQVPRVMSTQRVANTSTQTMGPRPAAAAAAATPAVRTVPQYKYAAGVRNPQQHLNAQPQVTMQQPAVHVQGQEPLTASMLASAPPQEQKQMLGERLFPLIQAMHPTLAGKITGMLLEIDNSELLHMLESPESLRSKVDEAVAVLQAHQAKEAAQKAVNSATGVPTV
# MT1-MMP act inh – inhibitors of human MT1-MMP activation | P50281 | HT1080 RFP-PRO-GFP cells, GFP/RFP ratio fluorescence, overnight; percent of plate control window, DMSO zero | GFP/RFP ratio change, % at 20 µM | 0.061% of 360,000 active;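 active = GFP/RFP ratio change of at least 30% with cell ATP level not reduced by more than half and red fluorescence within 50% of control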
#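 Read-out: GFP/RFP fluorescence ratio; Test system: RFP-PRO-GFP reporter HT1080 cells; Compound dosing: single-point 20 µM compound, 1% DMSO; Times: overnight compound exposure at 37 °C.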
# eIF4H inh – inhibitors of RNA binding by human eIF4H. Q15056. eIF4H fluorescence polarization binding assay. inhibition, % at 35 µM. 0.94% of 290,000 active;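 also: calls also rest on retests at 20 µM and on dose response follow-up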
# PABP FP inh – blocks human PABP binding to poly(A) RNA; inhibition, % at 35 µM; fluorescence polarization; 1% of 290,000 active; AID 2014; P11940;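 also: calls also rest on retests at 20 µM and on dose response follow-up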
# SKN-1 inh – C. elegans SKN-1 inhibition; inhibition, % at 21.8 µM; C. elegans VP596 Pgst-4::GFP/RFP ratio, acrylamide-induced, 24 h; 0.49% of 360,000 active; AID 624304;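 active = interference check ratio from 0.5 to 1.5 plus GFP to RFP signal ratio inhibition reaching or exceeding a fixed threshold, cut at about 30% in these data, passing the limit was not always enough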
# An asterisk follows results filed as active; u = inconclusive; x = no result shown; + = active, no number. Unless noted, no rule for the calls is given here.
SMILES,MLLE-PAM2 inh,MT1-MMP act inh,eIF4H inh,PABP FP inh,SKN-1 inh
C=CCn1c(SCc2cc(=O)n3ccsc3n2)nnc1C1CCCCC1,-32,20,73*,26*,2
CSc1ccc(Cl)c(C(=O)NCc2ccco2)c1,32,4,4,-1,41*
O=C(COc1ccc(Br)cc1)NCc1cn2ccccc2n1,-20,4,-5,9,4
CN(C)S(=O)(=O)c1cccc(-c2nn(-c3ccccc3)cc2/C=C2\SC(=S)NC2=O)c1,-82,-138,u,+,3
COc1ccc2c(c1)[C@H]1[C@H](CO2)[C@H](c2ccccc2)[C@]2(C)C(=O)N[C@H](C)C(=O)N12,-11,-1,x,x,17
Cc1cccc(C)c1NC(=O)COC(=O)CCc1c[nH]c2ccccc12,-11,8,x,x,4
CN(C)c1ccc(C(=O)/C=C/c2ccccc2)cc1,-8,0,5,-2,43*
CC(=O)c1ccc(Nc2ccc([N+](=O)[O-])c3nonc23)cc1,-93,-23,18,-16,15
O=C(CC(=O)c1ccccc1)c1ccccc1,9,2,x,x,-6
Cn1nnc(NC(=S)NC(=O)/C=C/c2ccco2)n1,30,-11,88*,82*,-6
Cc1ccc(S(=O)(=O)Nc2cccc(C(=O)NCCCn3ccnc3)c2)cc1F,-6,1,x,x,2
COc1ccccc1NC(=O)NC1(C(=O)NCC2CCCO2)CCCCC1 (stereo not given),6,1,-4,5,3
COc1cccc(-c2noc(-c3ccoc3C)n2)c1,-16,-3,2,25,56*
COc1cc(/C=C2\CCCc3c2nc2ccccc2c3C(=O)O)cc(Br)c1O,-3,-6,-5,42,10
COc1cc2c(cc1OC)[C@@H](NC(=O)CCc1ccccc1)[C@H](O)C2,9,0,x,x,-8
Cc1nc2ccccc2cc1C(=O)N/N=C/c1ccco1,-4,-2,87*,-18,2
CC(Oc1ccc([N+](=O)[O-])cc1)C(=O)NCC1CCCO1 (stereo not given),-10,-3,-2,3,9
COC(=O)[C@@]1(Cc2ccc(OC)cc2)[C@@H]2[C@@H](CC(=O)[C@H]2CC(=O)C(=O)N(C)C)CN1C(=O)c1ccccc1,-2,0,28,8,9
CC1(C)C(=Cc2ccccc2)C(=O)c2ccccc21,-8,0,x,x,41*
O=c1c2ccccc2sn1-c1cccc(Cl)c1,22,-2,x,x,2
Oc1ccc(/C=N/N=C(c2ccccc2)c2ccccc2)c(O)c1O,6,-1,85*,+,10
O=C(N/N=C/c1ccco1)c1cc(-c2cccs2)[nH]n1,-3,5,60*,+,-1
NC(=O)c1ncn([C@@H]2O[C@H](CNS(=O)(=O)c3cc4ccccc4s3)[C@@H](O)[C@H]2O)n1,3,4,x,x,1
CS(=O)(=O)N1Cc2ccccc2CC1C(=O)O (stereo not given),12,-4,u,+,1
COc1ccccc1C1CN(c2ccc(F)cc2F)N=C1c1cccs1 (stereo not given),-2,-8,-12,-14,44*
SMILES,MLLE-PAM2 inh,MT1-MMP act inh,eIF4H inh,PABP FP inh,SKN-1 inh
O=C1C=C(O)CC(c2ccco2)C1 (stereo not given),-1,-4,104*,77*,-1
CCN(CC)C(=O)Oc1ccc(Br)c2ccccc12,17,-1,-10,-2,37*
COCCNC(=O)C1CC(=O)N(c2ccc(OC)cc2)C1c1ccc(OC)cc1 (stereo not given),12,-2,0,-2,-9
COCc1cc(=O)[nH]c(=S)[nH]1,40*,-4,1,-4,-1
COC(=O)C[C@H]1c2cc(F)cc(F)c2S(=O)(=O)N1C1CCN(Cc2ccccc2)CC1,20,2,x,x,7
CC1C/C(=C/c2ccccn2)C(=O)/C(=C/c2ccccn2)C1 (stereo not given),4,-24,50,-13,-2
Cn1c(=O)c2ncn(CC(=O)NC3CCCCCC3)c2n(C)c1=O,-112,8,-6,80*,4
CCCCCCCCOc1ccc(C2OC34CCCCC3C(C#N)(C#N)C2(C#N)C(=N)O4)cc1 (stereo not given),85,-34,u,u,47*
Cc1ccc(NC(=O)CNC(=O)c2cccs2)cc1S(=O)(=O)Nc1ccc(Cl)cc1,-2,-1,-11,-4,41*
